Test results as given in ChEMBL document CHEMBL1122233, “Antihypertensive 9-substituted 1-oxa-4,9-diazaspiro[5.5]undecan-3-ones” (J Med Chem, 1983).
Calls of active or inactive are those of the source. The rule behind the calls is not given here.

Assays:
Rattus norvegicus [1] = test: Percentage fall in systolic blood pressure after 2 hr at 25 mg/kg given perorally; type: functional, Artery; details: route oral
Summary of the method: (§1)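 Male Okamoto-Aoki spontaneously hypertensive rats, trained, in groups of four matched for mean systolic pressure; five treated groups and one vehicle control run concurrently. Oral dosing in water (solution or suspension, 0.1 mL/10 g) on two consecutive mornings. On day 2, rats were restrained at 30.0 ± 1.0 °C and tail-cuff systolic pressure recorded at 1–4 h; percent fall versus control, 1-tail t test, p ≤ 0.05.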

Rattus norvegicus [2] = test: Percentage fall in systolic blood pressure after 4 hr at 25 mg/kg given perorally; type: functional, Artery; details: route oral; summary of the method: as §1
Rattus norvegicus [3] = test: (§2) Percentage fall in systolic blood pressure after 1 hr at 25 mg/kg given perorally; type: functional, organism-based; design: dose 25 mg/kg; details: Artery; summary of the method: as §1
Rattus norvegicus [4] = test: (§3) Percentage fall in systolic blood pressure after 3 hr at 25 mg/kg given perorally; type: functional, organism-based; design: dose 25 mg/kg; details: Artery; summary of the method: as §1
Rattus norvegicus [5] = test: as §3; type: functional, Artery; details: route oral; summary of the method: as §1
Rattus norvegicus [6] = test: (§4) Percentage fall in systolic blood pressure after 4 hr at 12.5 mg/kg given perorally; type: functional, organism-based; design: dose 12.5 mg/kg; details: Artery; summary of the method: as §1
Rattus norvegicus [7] = test: (§5) Percentage fall in systolic blood pressure after 1 hr at 12.5 mg/kg given perorally; type: functional, organism-based; design: dose 12.5 mg/kg; details: Artery; summary of the method: as §1
[8] = target: T1, Adrenergic receptor alpha-2 (Rattus norvegicus, UniProt P22086+P19328+P22909); test: Affinity for alpha-2 adrenergic receptor of rat cerebral cortex was determined by ligand binding using [3H]yohimbine.; type: tissue-based
T1 sequence (P22086 whole entry): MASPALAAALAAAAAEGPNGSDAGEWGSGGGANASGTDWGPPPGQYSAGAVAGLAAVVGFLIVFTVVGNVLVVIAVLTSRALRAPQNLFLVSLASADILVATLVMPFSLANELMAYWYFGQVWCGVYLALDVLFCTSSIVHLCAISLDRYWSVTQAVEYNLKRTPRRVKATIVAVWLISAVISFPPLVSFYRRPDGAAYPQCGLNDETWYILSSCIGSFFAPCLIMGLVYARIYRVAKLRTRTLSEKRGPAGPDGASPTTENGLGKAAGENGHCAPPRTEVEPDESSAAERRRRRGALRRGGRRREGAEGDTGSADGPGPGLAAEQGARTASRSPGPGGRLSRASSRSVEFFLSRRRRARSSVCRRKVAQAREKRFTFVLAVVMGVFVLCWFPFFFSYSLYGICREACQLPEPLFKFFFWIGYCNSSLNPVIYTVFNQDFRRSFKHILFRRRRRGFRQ
T1 sequence (P19328 whole entry): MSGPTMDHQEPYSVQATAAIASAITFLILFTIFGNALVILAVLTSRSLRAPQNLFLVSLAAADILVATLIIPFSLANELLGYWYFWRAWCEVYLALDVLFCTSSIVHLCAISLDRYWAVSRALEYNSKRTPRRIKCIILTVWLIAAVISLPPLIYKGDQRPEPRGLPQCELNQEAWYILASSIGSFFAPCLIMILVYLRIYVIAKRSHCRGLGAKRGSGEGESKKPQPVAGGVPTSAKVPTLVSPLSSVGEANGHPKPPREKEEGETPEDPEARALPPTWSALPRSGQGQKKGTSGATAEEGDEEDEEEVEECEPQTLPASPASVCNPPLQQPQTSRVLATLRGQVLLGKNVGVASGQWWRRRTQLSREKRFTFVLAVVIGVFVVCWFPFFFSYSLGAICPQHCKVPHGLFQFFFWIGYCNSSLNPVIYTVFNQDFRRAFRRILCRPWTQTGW
T1 sequence (P22909 whole entry): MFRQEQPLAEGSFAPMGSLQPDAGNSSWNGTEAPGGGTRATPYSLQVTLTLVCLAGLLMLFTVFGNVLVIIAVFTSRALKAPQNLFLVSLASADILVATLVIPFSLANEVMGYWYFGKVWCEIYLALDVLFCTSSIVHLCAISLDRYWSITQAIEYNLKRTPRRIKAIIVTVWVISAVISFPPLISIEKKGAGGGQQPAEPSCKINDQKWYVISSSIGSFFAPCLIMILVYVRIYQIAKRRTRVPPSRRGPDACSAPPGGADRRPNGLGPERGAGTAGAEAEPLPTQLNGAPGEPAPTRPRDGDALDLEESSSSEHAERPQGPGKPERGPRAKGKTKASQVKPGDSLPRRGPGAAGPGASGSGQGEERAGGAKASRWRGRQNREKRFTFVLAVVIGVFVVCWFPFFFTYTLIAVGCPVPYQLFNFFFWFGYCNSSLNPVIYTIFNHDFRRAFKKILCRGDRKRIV
Summary of the method: (§6)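 Washed rat cerebral cortex membranes (homogenised in 50 mM Tris-HCl pH 7.8, pelleted at 48000g, washed 3 times) at 2.5 mg/mL protein. […] Ice-cold buffer stop, then filtration. Nonspecific binding defined with 200 μmol norepinephrine. KI from IC50 by Cheng-Prusoff, given as negative log.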

Rattus norvegicus [9] = test: Percentage fall in systolic blood pressure after 2 hr at 12.5 mg/kg given perorally; type: functional, organism-based; design: dose 12.5 mg/kg; details: Artery; summary of the method: as §1
Rattus norvegicus [10] = test: Percentage fall in systolic blood pressure after 3 hr at 12.5 mg/kg given perorally; type: functional, organism-based; design: dose 12.5 mg/kg; details: Artery; summary of the method: as §1
[11] = target: T2, Adrenergic receptor alpha-1 (Rattus norvegicus, UniProt P15823+P23944+P43140); test: Affinity for alpha-1 adrenoceptor of rat cerebral cortex was determined by ligand binding using [3H]prazosin.; type: tissue-based; summary of the method: as §6
T2 sequence (P15823 whole entry): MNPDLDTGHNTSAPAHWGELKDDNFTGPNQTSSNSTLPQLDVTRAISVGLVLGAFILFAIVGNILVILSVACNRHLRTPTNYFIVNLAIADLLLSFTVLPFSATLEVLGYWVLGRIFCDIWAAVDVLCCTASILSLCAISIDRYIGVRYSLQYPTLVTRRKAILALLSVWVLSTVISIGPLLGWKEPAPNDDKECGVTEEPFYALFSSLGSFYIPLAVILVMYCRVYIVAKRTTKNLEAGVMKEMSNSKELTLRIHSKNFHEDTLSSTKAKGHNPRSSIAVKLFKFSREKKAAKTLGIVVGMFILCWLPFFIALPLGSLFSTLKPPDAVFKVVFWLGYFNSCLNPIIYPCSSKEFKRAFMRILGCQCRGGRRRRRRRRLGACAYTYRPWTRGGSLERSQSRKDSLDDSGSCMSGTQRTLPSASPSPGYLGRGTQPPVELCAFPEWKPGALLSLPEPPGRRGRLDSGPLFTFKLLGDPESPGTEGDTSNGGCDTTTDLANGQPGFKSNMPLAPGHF
T2 sequence (P23944 whole entry): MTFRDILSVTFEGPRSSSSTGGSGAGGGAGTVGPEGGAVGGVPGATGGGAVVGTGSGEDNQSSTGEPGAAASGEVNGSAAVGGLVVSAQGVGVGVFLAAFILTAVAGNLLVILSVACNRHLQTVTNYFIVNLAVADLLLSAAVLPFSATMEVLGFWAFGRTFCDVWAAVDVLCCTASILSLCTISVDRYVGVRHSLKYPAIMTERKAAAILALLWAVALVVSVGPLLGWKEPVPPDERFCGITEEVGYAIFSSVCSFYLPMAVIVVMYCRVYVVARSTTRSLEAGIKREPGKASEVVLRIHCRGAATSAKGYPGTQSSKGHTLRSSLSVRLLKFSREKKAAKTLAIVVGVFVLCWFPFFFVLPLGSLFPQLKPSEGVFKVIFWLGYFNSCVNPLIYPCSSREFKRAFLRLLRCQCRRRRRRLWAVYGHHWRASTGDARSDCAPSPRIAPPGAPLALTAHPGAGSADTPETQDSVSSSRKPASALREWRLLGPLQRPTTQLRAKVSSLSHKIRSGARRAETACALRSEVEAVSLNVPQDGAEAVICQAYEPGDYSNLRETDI
T2 sequence (P43140 whole entry): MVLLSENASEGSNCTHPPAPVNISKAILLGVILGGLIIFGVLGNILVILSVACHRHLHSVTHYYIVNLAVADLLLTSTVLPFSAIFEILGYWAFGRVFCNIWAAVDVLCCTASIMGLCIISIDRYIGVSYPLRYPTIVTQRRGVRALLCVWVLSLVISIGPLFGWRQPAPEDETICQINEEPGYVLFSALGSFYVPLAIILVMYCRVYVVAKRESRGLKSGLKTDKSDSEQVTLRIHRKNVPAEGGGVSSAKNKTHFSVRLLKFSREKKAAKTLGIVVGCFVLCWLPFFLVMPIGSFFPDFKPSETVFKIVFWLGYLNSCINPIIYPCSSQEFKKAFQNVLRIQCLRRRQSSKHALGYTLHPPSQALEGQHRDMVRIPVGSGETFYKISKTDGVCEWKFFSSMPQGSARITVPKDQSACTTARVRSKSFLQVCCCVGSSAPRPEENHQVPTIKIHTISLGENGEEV

Rattus norvegicus [12] = test: as §2; type: functional, Artery; details: route oral; summary of the method: as §1
Rattus norvegicus [13] = test: as §4; type: functional, Artery; details: route oral; summary of the method: as §1
Rattus norvegicus [14] = test: Percentage fall in systolic blood pressure after 2 hours at 12.5 mg/kg given perorally; type: functional, Artery; details: route oral
Summary of the method: (§7)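 Male Okamoto-Aoki SHR, four per group, with a concurrent vehicle control group. Oral dosing in water (0.1 mL/10 g) on two consecutive mornings. After the day-2 dose, rats were restrained in a 30 °C chamber. Tail-cuff systolic pressure was taken at 1-4 h from four traces per rat. Result is % decrease versus control mean, by 1-tailed t test, p ≤ 0.05.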

Rattus norvegicus [15] = test: Percentage fall in systolic blood pressure after 4 hours at 12.5 mg/kg given perorally; type: functional, Artery; details: route oral; summary of the method: as §7
Rattus norvegicus [16] = test: (§8) Percentage fall in systolic blood pressure after 2 hours at 50 mg/kg given perorally; type: functional, Artery; details: route oral; summary of the method: as §7
Rattus norvegicus [17] = test: (§9) Percentage fall in systolic blood pressure after 4 hours at 50 mg/kg given perorally; type: functional, Artery; details: route oral; summary of the method: as §7
Rattus norvegicus [18] = test: Percentage fall in systolic blood pressure after 3 hours at 12.5 mg/kg given perorally; type: functional, Artery; details: route oral; summary of the method: as §7
Rattus norvegicus [19] = test: (§10) Percentage fall in systolic blood pressure after 3 hours at 50 mg/kg given perorally; type: functional, Artery; details: route oral; summary of the method: as §7
Rattus norvegicus [20] = test: (§11) Percentage fall in systolic blood pressure after 1 hr at 50 mg/kg given perorally; type: functional, Artery; details: route oral; summary of the method: as §7
Rattus norvegicus [21] = test: as §5; type: functional, Artery; details: route oral; summary of the method: as §7
Rattus norvegicus [22] = test: as §8; type: functional, organism-based; design: dose 50 mg/kg; details: Artery; summary of the method: as §7
Rattus norvegicus [23] = test: as §9; type: functional, organism-based; design: dose 50 mg/kg; details: Artery; summary of the method: as §1
Rattus norvegicus [24] = test: as §11; type: functional, organism-based; design: dose 50 mg/kg; details: Artery; summary of the method: as §1
Rattus norvegicus [25] = test: as §10; type: functional, organism-based; design: dose 50 mg/kg; details: Artery; summary of the method: as §7

O=C1COC2(CCN(CC(O)C3COc4ccccc4O3)CC2)CN1c1ccccc1 (configuration not stated)
Decrease in SBP (Rattus norvegicus [1]): 25% | Decrease in SBP (Rattus norvegicus [2]): 16% | Decrease in SBP (Rattus norvegicus [3]): Not significant | Decrease in SBP (Rattus norvegicus [4]): Not significant

O=C(NC1CCN(CCc2c[nH]c3ccccc23)CC1)c1ccccc1 [INDORAMIN]
Decrease in SBP (Rattus norvegicus [5]): 34% | Decrease in SBP (Rattus norvegicus [6]): inactive | Decrease in SBP (Rattus norvegicus [1]): 28% | Decrease in SBP (Rattus norvegicus [7]): inactive | -Log Ki [8]: 4.92 | Decrease in SBP (Rattus norvegicus [9]): inactive | Decrease in SBP (Rattus norvegicus [2]): 30% | Decrease in SBP (Rattus norvegicus [10]): inactive | -Log Ki [11]: 7.61 | Decrease in SBP (Rattus norvegicus [12]): 27%

CN1CC2(CCN(CC(O)C3COc4ccccc4O3)CC2)OCC1=O (stereo in doubt; 60)
Decrease in SBP (Rattus norvegicus [5]; 25 mg/kg): 17% | Decrease in SBP (Rattus norvegicus [1]; 25 mg/kg): 33% | Decrease in SBP (Rattus norvegicus [12]): 41%

O=C1COC2(CCN(CCCC(=O)c3ccc(F)cc3)CC2)CN1
Decrease in SBP (Rattus norvegicus [5]): 29% | Decrease in SBP (Rattus norvegicus [1]): 33% | Decrease in SBP (Rattus norvegicus [7]): Not significant | Decrease in SBP (Rattus norvegicus [13]): 18% | Decrease in SBP (Rattus norvegicus [9]): Not significant | Decrease in SBP (Rattus norvegicus [2]): 30% | Decrease in SBP (Rattus norvegicus [10]): Not significant | Decrease in SBP (Rattus norvegicus [12]): 50%

CN1CC2(CCN(CCc3c[nH]c4ccccc34)CC2)OCC1=O
Decrease in SBP (Rattus norvegicus [14]): 19% | Decrease in SBP (Rattus norvegicus [15]): 17% | Decrease in SBP (Rattus norvegicus [16]): 44% | Decrease in SBP (Rattus norvegicus [17]): 26% | Decrease in SBP (Rattus norvegicus [18]): 20% | Decrease in SBP (Rattus norvegicus [19]): 34% | Decrease in SBP (Rattus norvegicus [20]): 50% | Decrease in SBP (Rattus norvegicus [21]): 25%

O=C1COC2(CCN(CC(O)c3ccccc3)CC2)CN1 (configuration not stated)
Decrease in SBP (Rattus norvegicus [22]): Not significant | Decrease in SBP (Rattus norvegicus [23]): Not significant | Decrease in SBP (Rattus norvegicus [24]): Not significant | Decrease in SBP (Rattus norvegicus [25]): Not significant
